In the library only some 29% were active in any assay of this set; here they are far more common.
CYP2C19 act: activators of human cytochrome P450 2C19; activation factor at 5 µM; 96,000 tested, under 10 active; recombinant CYP2C19, luciferin-H EGE luminescence; stronger effect = higher value; 0 = fully inhibited enzyme, 1 = untreated enzyme;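 active = activation factor of at least 2 at 5 µM in the primary screen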;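 also: 0 = wells with 2.5 mM tranylcypromine and 1 = vehicle-only wells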
Target sequence (P33261 whole entry, looked up): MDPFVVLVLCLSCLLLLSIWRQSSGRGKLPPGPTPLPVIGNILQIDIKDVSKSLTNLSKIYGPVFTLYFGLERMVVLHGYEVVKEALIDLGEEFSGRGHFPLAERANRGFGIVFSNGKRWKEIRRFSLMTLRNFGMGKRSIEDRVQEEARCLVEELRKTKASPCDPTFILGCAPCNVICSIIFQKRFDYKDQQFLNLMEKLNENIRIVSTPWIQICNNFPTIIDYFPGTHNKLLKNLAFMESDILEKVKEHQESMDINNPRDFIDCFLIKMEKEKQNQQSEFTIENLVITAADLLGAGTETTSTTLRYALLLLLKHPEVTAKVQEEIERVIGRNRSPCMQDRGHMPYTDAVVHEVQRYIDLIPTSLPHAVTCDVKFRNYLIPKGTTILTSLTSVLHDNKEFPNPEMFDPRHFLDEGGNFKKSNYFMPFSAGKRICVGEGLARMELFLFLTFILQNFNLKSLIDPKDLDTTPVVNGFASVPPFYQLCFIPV
tolC growth inh: growth inhibitors of E. coli BW25113 tolC mutant; OD615; growth inhibition, % at 10 µM (by protocol); 2.2% of 65,000 active; AID 573;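 active = growth inhibition at or above a cutoff equal to the mean over every tested compound plus 3 SD, cut at about 60% in these data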;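 also: growth measured after 20 h incubation at 37 °C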
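Test system – E. coli BW25113 ΔtolC::kan, tolC deletion mutant strain · Detection – OD at 615 nm · Buffer or medium – LB with kanamycin 50 µg/mL · Times – 20 h compound exposure of bacteria at 37 °C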
Ecoli WT expand: blocks growth of wild type E. coli BW25113; OD600 absorbance; AID 710; growth inhibition, % at 100 µM; 0.15% of 98,000 active;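 active = growth inhibition above about 50% at one test dose, limit read from the data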;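 also: growth measured after 20 h incubation at 37 °C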
CYP2C9 act: activators of human CYP2C9. P11712. recombinant CYP2C9, luciferin-H conversion, luminescence; stronger effect = higher value; factor 1 = untreated enzyme, 0 = blocked. activation factor at 5 µM. 1.4% of 96,000 active;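 active = activation factor of 2 or more for CYP2C9 at a 5 µM dose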;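 also: 0 = sulfaphenazole-blocked wells and 1 = vehicle-only wells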
CYP2C9 inhib: blocks human cytochrome P450 2C9; P11712; CYP2C9 Supersomes, luciferin-H conversion, luminescence; inhibition, % at 5 µM; 20% of 96,000 active; AID 777;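 active = blocking of liver enzyme CYP2C9 beyond about 50% at 5 µM, limit read from the data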
CYP2C19 inhib: inhibitors of human CYP2C19 | 21% of 96,000 active | CYP2C19 Supersomes, luciferin-H EGE luminescence, 30 min | inhibition, % at 5 µM | AID 778;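 active = CYP2C19 inhibition above a set limit at 5 µM in the primary screen, cut at about 50% in these data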;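 also: plate controls were negative control wells for no effect and 2.5 mM tranylcypromine positive control for full effect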
The depositor's hits bear a star; . = no result given.

SMILES	CYP2C19 act	tolC growth inh	Ecoli WT expand	CYP2C9 act	CYP2C9 inhib	CYP2C19 inhib
Cc1ccc(-n2cnc3cc(NCc4cccs4)ccc32)cc1	0.1	.	-10	0.1	93*	90*
O=C(Nc1ccc(Cl)cc1-c1nc2ccccc2s1)c1ccco1	1.1	.	5	0.9	12	-15
NC(=O)C1CCCN(S(=O)(=O)c2ccccc2)C1 (stereo not given)	0.8	-3	-2	1.2	-19	23
O=C(CCCOc1ccccc1)Nc1ccncc1	0	-2	5	0	97*	99*
CCc1ccc(CC)c(S(=O)(=O)Nc2ccc(C(=O)O)c(O)c2)c1	0.9	15	6	0.2	83*	8
CCCn1c(SCc2cc(=O)oc3ccc4ccccc4c23)n[nH]c1=O	0.2	19	5	0.2	84*	78*
Cc1sc2nc(SCC(=O)NCCO)n(C)c(=O)c2c1C	1	-2	-2	0.8	15	2
COc1ccc(C(=O)Nc2sc3c(c2C(=O)NCc2ccco2)CCCC3)cc1OC	0.5	.	-15	0.1	86*	51*
O=C(NCc1ccc(F)cc1)c1cnn2ccccc12	0.4	.	5	1	2	60*
O=C(CN(c1ccc(F)cc1)S(=O)(=O)c1ccc2c(c1)OCCO2)Nc1cccnc1	0.1	26	-1	0	99*	92*
Cc1ccc(-n2c(SCC(=O)NC3CCCCC3)nc3c(c2=O)SCC3)cc1	0.8	3	-10	0.9	8	24
O=C(NC1CCCCC1)N1CCN(C(=O)c2ccco2)CC1	0.9	.	4	0.9	5	8
COc1ccc(OCC(=O)Nc2cccc(OC)c2)cc1	0.3	3	1	1.2	-19	71*
C=CCOc1ccc(CNc2nn[nH]n2)cc1OC	0.2	.	4	0.8	18	81*
CCOC(=O)C1=C(C)Nc2ncnn2C1c1ccccc1F (stereo not given)	0.9	2	6	0.8	20	10
Cc1ccc2nsnc2c1S(=O)(=O)N1CCN(CCc2ccccc2)CC1	0.1	14	0	1.1	-13	92*
O=C(c1nn2cccnc2c1Cl)N1CCN(c2ccccc2)CC1	.	-8	0	.	.	.
O=C(CSc1ccc2c(c1)OCCO2)NCc1ccco1	0.5	-8	-1	0.3	70*	55*
CC(=O)c1c(OC(=O)c2ccccc2)c2ccccc2n1C	0.7	.	-5	1	3	33
Nc1c(C(=O)NCc2ccco2)sc2nc(N3CCOCC3)c3c(c12)CCCC3	1.1	2	-3	0.4	56*	-7
O=C(CSc1nnc(CNc2ccccc2)o1)N1CCN(C(=O)c2ccco2)CC1	.	-17	-5	.	.	.
O=C(Nc1ccccc1Cl)c1cccc(NS(=O)(=O)c2ccccc2)c1	0.1	.	5	0.2	75*	89*
CS(=O)(=O)N1CCN(C2CCN(Cc3ccccc3)CC2)CC1	1.1	-26	-1	1.2	-15	-9
CC(=O)N1CCc2cc(S(=O)(=O)NCCC3=CCCCC3)ccc21	.	10	.	.	.	.
O=C(OCn1nnc2ccccc2c1=O)c1ccc2c(=O)n3c(nc2c1)CCC3	0.9	2	1	0.7	31	11
SMILES	CYP2C19 act	tolC growth inh	Ecoli WT expand	CYP2C9 act	CYP2C9 inhib	CYP2C19 inhib
Cc1nn(Cc2ccccc2)c(C)c1NC(=O)CCC(=O)O	1	-14	-3	0.9	10	-2
Cn1c(C(=O)NCc2cccnc2)cc2sccc21	0.7	-21	4	1	-2	34
C=CCn1c(SCc2nc3ccccc3c(=O)[nH]2)nc2ccccc2c1=O	0.7	.	-7	0.2	83*	33
Cc1ccccc1Cn1ccc(NC(=O)CCSc2nc(-c3ccco3)cc(C(F)(F)F)n2)n1	0.2	45	-19	0.1	85*	79*
Cc1ccc(CSCCNC(=O)c2ccc(N(C)S(=O)(=O)c3ccccc3)cc2)cc1	0.9	.	-19	0.1	86*	8
CC(C)(C)N1CC(COc2ccccc2)OC1=O (stereo not given)	0.3	-7	7	0.8	19	71*
CCOc1cc(C2NC(=O)NC(C)=C2C(=O)NCc2ccccc2)c(Cl)cc1O (stereo not given)	0.9	.	-4	0.9	10	9
O=C(c1csc2c1CCCC2)N1CCN(c2cccc(C(F)(F)F)c2)CC1	0.3	.	4	1.6	-61	65*
O=S(=O)(c1ccccc1)n1ccc(-c2cnc(-c3ccccc3)s2)n1	0.9	.	-5	0.2	78*	12
COc1cccc(-c2nc(CSCC(=O)NCC3CCCO3)c(C)o2)c1 (stereo not given)	0.9	7	6	0.8	16	12
COc1cccc(-n2c(C)nnc2SCC(=O)Nc2ccccc2N2CCOCC2)c1	0.4	-1	-9	0.2	77*	63*
Cc1cc(C)c(NC(=O)COc2ccccc2C(=O)Nc2ccc3c(c2)oc2ccccc23)c(C)c1	0.6	.	-13	0	97*	37
Cc1ccccc1CSc1nc2n(n1)C(c1cccs1)C1=C(CCCC1=O)N2 (stereo not given)	0.8	100*	-12	0.4	58*	17
Cc1cc2c(cc(C(=O)N3CCC(C(=O)NC4CCCC4)CC3)n2Cc2c(F)cccc2Cl)o1	.	26	.	.	.	.
CCC(C)NS(=O)(=O)c1ccc(S(=O)(=O)N2CCCC3(CCCCC3)C2)cc1 (stereo not given)	0.6	.	0	0.3	74*	35
CC(OC(=O)c1cccs1)C(=O)NCC1CCCO1 (stereo not given)	0.5	-15	2	1.1	-7	51*
N/C(=N\OS(=O)(=O)c1cc(Cl)ccc1Cl)c1ccncc1	0.6	.	2	0.5	48	38
Cn1nc(C(=O)Nc2nc3ccc(S(C)(=O)=O)cc3s2)ccc1=O	1.1	.	1	0.7	26	-6
Cc1cc(NC(=O)CSc2nnc(-c3ccco3)o2)no1	1	-10	14	1.1	-8	-4
COCCNC(=O)CN1CCC(NC(=O)Nc2ccc(C(F)(F)F)cc2)CC1	0.8	2	9	0.9	10	22
COc1ccc(CCNC(=S)Nc2cc(C)cc(C)c2)cc1	0.4	.	-19	1.4	-44	62*
COc1ccc(CNC(=O)c2ccc(=O)oc2)cc1OC	0.6	3	2	0.8	23	39
CC(C(=O)N1c2ccccc2Sc2ccccc21)n1nnc(-c2cccs2)n1 (stereo not given)	0.5	7	-16	0.2	83*	51*
CN(C)S(=O)(=O)Oc1ccsc1C(=O)Nc1ccccc1Cl	0.2	.	-2	0.3	66*	79*
O=C(CSc1nc2ccccc2s1)c1cc2ccccc2o1	0.9	.	-6	1.3	-26	12
CCCc1nc2c(nnn2Cc2ccccc2)c(=O)[nH]1	0.2	8	2	1	0	78*
